# Activity calls are given as the source filed them. The rule behind the calls is not given here.
# Columns and labels:
# [1] = Cytotoxicity against human MP8 cells assessed as growth inhibition after 72 hrs by MTS assay; type: functional, cell-based; conditions: MP8, 72 h
# Procedure, shortened: (§1)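 Log-phase cells seeded at 4500 cells/50 µL and grown 24 h, then exposed 72 h to 0.01-100 µM compound; vehicle controls 0.01% DMSO. MTS read-out at 490 nm, expressed as % of DMSO-treated cells. Eight replicates per condition, at least three independent repeats; IC50 read graphically from dose-response curves.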
# [2] = Cytotoxicity against human M14 cells assessed as growth inhibition after 72 hrs by MTS assay; type: functional, cell-based; conditions: M14, 72 h; procedure, shortened: as §1
# [3] = Cytotoxicity against human PC3 cells assessed as growth inhibition after 72 hrs by MTS assay; type: functional, cell-based; conditions: PC-3, 72 h; procedure, shortened: as §1
# [4] = Cytotoxicity against human WI38 cells assessed as growth inhibition after 72 hrs by MTS assay; type: toxicity, cell-based, WI-38; procedure, shortened: as §1
# [5] = Cytotoxicity against human DU145 cells assessed as growth inhibition after 72 hrs by MTS assay; type: functional, cell-based; conditions: DU-145, 72 h; procedure, shortened: as §1
# [6] = Cytotoxicity against human MCF10A cells assessed as growth inhibition after 72 hrs by MTS assay; type: toxicity, cell-based, MCF-10A; procedure, shortened: as §1
# [7] = Cytotoxicity against human JR8 cells assessed as growth inhibition after 72 hrs by MTS assay; type: functional, cell-based; conditions: JR8, 72 h; procedure, shortened: as §1
# [8] = Cytotoxicity against human MDA-MB-231 cells assessed as growth inhibition after 72 hrs by MTS assay; type: functional, cell-based; conditions: MDA-MB-231, 72 h; procedure, shortened: as §1
# [9] = Cytotoxicity against human MCF7 cells assessed as growth inhibition after 72 hrs by MTS assay; type: functional, cell-based; conditions: MCF7, 72 h; procedure, shortened: as §1
# [10] = Cytotoxicity against human STO cells assessed as growth inhibition after 72 hrs by MTS assay; type: functional, cell-based; procedure, shortened: as §1
# [11] = Oral bioavailability in monkey; type: ADME, organism-based, Macaca mulatta; conditions: rhesus monkey, in vivo
# [12] = Displacement of [3H]colchicine from tubulin (unknown origin); set-up: species or system Homo sapiens
# [13] = Oral bioavailability in rat; type: ADME, organism-based; conditions: in vivo
# [14] = Antitumor activity against mouse M5076 cells implanted in mouse assessed as increase in mouse life span at 100 mg/kg/day relative to control; type: functional
# [15] = Oral bioavailability in dog; type: ADME, organism-based, Canis lupus familiaris; conditions: in vivo
# [16] = Oral bioavailability in mouse; type: ADME, organism-based; conditions: in vivo
# [17] = Antitumor activity against mouse M5076 cells implanted in mouse assessed as delay in time to develop 1 g tumor volume at 100 mg/kg/day; type: functional
# [18] = Toxicity in mouse implanted with mouse M5076 cells; type: organism-based
# STO [19] = experiment: Inhibition of alpha-tubulin polymerization in human STO cells assessed as increase in ratio of soluble to polymerized tubulin fraction at 2 nM after 24 hrs by western blot analysis; type: cell-based
# [20] = Cell cycle arrest in human STO cells assessed as mitotic cells at antiproliferative IC50 after 72 hrs by fluorescence microscopic analysis relative to control; type: functional
# STO [21] = experiment: Cell cycle arrest in human STO cells assessed as accumulation at G2/M phase at antiproliferative IC50 after 48 to 72 hrs by propidium iodide staining based flow cytometry; type: functional
# Procedure, shortened: (§2)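 STO or MP8 cells exposed 48 and 72 h to compound at IC50 or IC80 (72-h MTS values), controls 1% DMSO. Adherent plus floating cells fixed in 70% ethanol, stained 30 min at 4°C with propidium iodide 50 µg/mL, RNase, 0.05% NP-40 in PBS. ≥30000 events per flow cytometry sample; Modfit model for G1/S/G2/M percentages; mean of three independent experiments.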
# MP8 [22] = experiment: Cell cycle arrest in human MP8 cells assessed as accumulation at G2/M phase at antiproliferative IC50 after 48 to 72 hrs by propidium iodide staining based flow cytometry; type: functional; procedure, shortened: as §2
# [23] = Cell cycle arrest in human MP8 cells assessed as mitotic cells at antiproliferative IC50 after 72 hrs by fluorescence microscopic analysis relative to control; type: functional
# MP8 [24] = experiment: Inhibition of alpha-tubulin polymerization in human MP8 cells assessed as increase in ratio of soluble to polymerized tubulin fraction at 13 nM after 24 hrs by western blot analysis; type: cell-based
# Mus musculus = experiment: Toxicity in nude mouse xenografted with human STO cells assessed as body weight loss at 5 mg/kg, ip administered once per seven days for 4 weeks starting from day 10 post cell inoculum; type: organism-based; conditions: in vivo, 672 h
# Procedure, shortened: (§3)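 Female nude mice, 6-8 weeks old; 10^7 exponentially growing STO cells injected s.c. into right flank; eight mice per group. Compound in 10% DMSO/90% saline, 5 mg/kg i.p. q7dx4 from day 10 after inoculum. Tumor diameters measured weekly by caliper, TV = d2×D/2; TVI% = 100 − (mean TV treated/mean TV control × 100). Toxicity scored as body weight loss and lethality.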
# [25] = Antitumor activity against human STO cells xenografted in nude mouse assessed as tumor growth inhibition at 5 mg/kg, ip administered once per seven days for 4 weeks starting from day 10 post cell inoculum; type: functional; conditions: read-out: TGI; procedure, shortened: as §3
# MP8 [26] = experiment: Inhibition of alpha-tubulin polymerization in human MP8 cells assessed as increase in ratio of soluble to polymerized tubulin fraction at antiproliferative IC50 after 24 hrs by western blot analysis; type: cell-based
# MP8 [27] = experiment: Cell cycle arrest in human MP8 cells assessed as reduction G1 phase at antiproliferative IC50 after 48 to 72 hrs by propidium iodide staining based flow cytometry; type: functional; procedure, shortened: as §2
# STO [28] = experiment: Inhibition of alpha-tubulin polymerization in human STO cells assessed as increase in ratio of soluble to polymerized tubulin fraction at antiproliferative IC50 after 24 hrs by western blot analysis; type: cell-based
# STO [29] = experiment: Cell cycle arrest in human STO cells assessed as reduction G1 phase at antiproliferative IC80 after 48 to 72 hrs by propidium iodide staining based flow cytometry; type: functional; procedure, shortened: as §2
# MP8 [30] = experiment: Cell cycle arrest in human MP8 cells assessed as reduction G1 phase at antiproliferative IC80 after 48 to 72 hrs by propidium iodide staining based flow cytometry; type: functional; procedure, shortened: as §2
# STO [31] = experiment: Cell cycle arrest in human STO cells assessed as reduction G1 phase at antiproliferative IC50 after 48 to 72 hrs by propidium iodide staining based flow cytometry; type: functional; procedure, shortened: as §2
Structure (SMILES),IC50 [1] [µM],IC50 [2] [µM],IC50 [3] [µM],IC50 at 72 h [4] [µM],IC50 [5] [µM],IC50 at 72 h [6] [µM],IC50 [7] [µM],IC50 [8] [µM],IC50 [9] [µM],IC50 [10] [µM],further results
COc1cc(Cn2cc3c(c2)-c2oncc2CC3)cc(OC)c1OC,0.73,0.89,0.87,> 100,0.99,> 100,0.63,0.75,0.92,0.62,–
COc1ccc(-n2cc3c(c2)-c2oncc2CC3)cc1,21.2,58.5,79.9,–,81.1,–,61.6,57.5,79.6,25.5,–
COc1cccc(Cn2cc3c(c2)-c2oncc2CC3)c1OC,> 100,> 100,> 100,–,> 100,–,> 100,> 100,> 100,> 100,–
COc1cc([C@H]2CN=C(c3ccc4c(ccn4C)c3)O2)cc(OC)c1OC,–,–,–,–,–,–,–,–,–,–,bioavailability [11]: 6.5 to 18.6%; Ki [12]: 0.65 µM; bioavailability [13]: 6.5 to 18.6%; Activity [14]: 206%; bioavailability [15]: 6.5 to 18.6%; bioavailability [16]: 6.5 to 18.6%; Time [17]: 28 days; MTD [18]: 100 mg/kg/day
CCOC(=O)c1c2c(c(C)n1Cc1ccc(OC)cc1)-c1oncc1CC2,> 100,> 100,> 100,–,> 100,–,> 100,> 100,> 100,> 100,–
CCC1=C[C@@H]2CN(C1)Cc1c([nH]c3ccccc13)[C@@](C(=O)OC)(c1cc3c(cc1OC)N(C)[C@H]1[C@@](O)(C(=O)OC)[C@H](OC(C)=O)[C@]4(CC)C=CCN5CC[C@]31[C@@H]54)C2 [VINORELBINE],–,–,–,–,–,–,–,–,–,–,inhibition (STO [19]): Active; Activity [20]: 35 - 70%; Activity (STO [21]): Active; Activity (MP8 [22]): Active; Activity [23]: 35 - 70%; inhibition (MP8 [24]): Active
COc1cc(Cn2cc3c(c2)-c2oncc2CC3)cc(OC)c1,0.07,0.31,0.27,> 100,0.31,> 100,0.23,0.32,0.33,0.06,Activity (Mus musculus): Non-Toxic; inhibition in vivo at 5 mg/kg [25]: 51%; inhibition (MP8 [26]): Active; Activity (MP8 [27]): Active; inhibition (STO [28]): Active; Activity (STO [29]): Active; Activity (MP8 [30]): Active; Activity [20]: 35 - 70%; Activity [23]: 35 - 70%; Activity (STO [31]): Active
COc1ccccc1Cn1cc2c(c1)-c1oncc1CC2,1.52,20.5,18.6,> 100,17.5,> 100,16.2,14.4,19.4,0.79,–
Cc1c2c(cn1Cc1ccccc1)CCc1cnoc1-2,> 100,> 100,> 100,–,> 100,–,> 100,> 100,> 100,> 100,–
CC(=O)O[C@H]1C(=O)[C@@]2(C)[C@H]([C@H](OC(=O)c3ccccc3)[C@]3(O)C[C@H](OC(=O)[C@H](O)[C@@H](NC(=O)c4ccccc4)c4ccccc4)C(C)=C1C3(C)C)[C@]1(OC(C)=O)CO[C@@H]1C[C@@H]2O [PACLITAXEL],–,–,–,–,–,–,–,–,–,–,Activity [20]: 35 - 70%; Activity (STO [21]): Active; Activity (MP8 [22]): Active; Activity [23]: 35 - 70%
CCOC(=O)c1c2c(c(C)n1Cc1ccccc1)-c1oncc1CC2,> 100,> 100,> 100,–,> 100,–,> 100,> 100,> 100,> 100,–
Cc1ccc(Cn2cc3c(c2)-c2oncc2CC3)cc1,> 100,> 100,> 100,–,> 100,–,> 100,> 100,> 100,> 100,–
COc1cccc(Cn2cc3c(c2)-c2oncc2CC3)c1,0.51,1.02,0.96,> 100,1.37,> 100,0.96,0.85,1.17,0.46,–
COc1ccc(OC)c(Cn2cc3c(c2)-c2oncc2CC3)c1,> 100,16.8,23.7,> 100,19.5,> 100,19.2,19.6,15.2,> 100,–
COc1ccc(Cn2cc3c(c2)-c2oncc2CC3)cc1,> 100,12.5,18.6,> 100,15.2,> 100,9.15,15.6,7.89,> 100,–
Cc1c2c(cn1C)CCc1cnoc1-2,> 100,> 100,> 100,–,> 100,–,> 100,> 100,> 100,> 100,–
Cn1cc2c(c1)-c1oncc1CC2,26.7,65.8,77.1,–,69.3,–,58.4,55.4,86.6,28.1,–
COc1ccc(Cn2cc3c(c2)-c2oncc2CC3)cc1OC,0.51,0.96,0.79,> 100,0.87,> 100,0.85,0.88,1.03,0.64,–
c1ccc(-n2cc3c(c2)-c2oncc2CC3)cc1,25.3,63.4,70.5,–,76.4,–,59.6,68.4,81.2,29.5,–
c1ccc(Cn2cc3c(c2)-c2oncc2CC3)cc1,0.69,6.88,13.5,> 100,15.2,> 100,5.14,19.6,11.3,0.79,–
CCOC(=O)c1c2c(c(C)n1C)-c1oncc1CC2,> 100,> 100,> 100,–,> 100,–,> 100,> 100,> 100,> 100,–

# From ChEMBL document CHEMBL3875171, “[1,2]Oxazolo[5,4-e]isoindoles as promising tubulin polymerization inhibitors” (Eur J Med Chem, 2016)
